Where a name gives a salt, the structure may show the parent alone. Read-outs that look alike come from different tables or passages of the source.
What was measured:
mouse Elp2 protein = biological target: T1, mouse Elp2 protein (Mus musculus, UniProt Q91WG4); assay: SPRi affinity measurement of chip-immobilized library compounds to Elp2 protein; type: binding
T1 sequence (Q91WG4 1-831): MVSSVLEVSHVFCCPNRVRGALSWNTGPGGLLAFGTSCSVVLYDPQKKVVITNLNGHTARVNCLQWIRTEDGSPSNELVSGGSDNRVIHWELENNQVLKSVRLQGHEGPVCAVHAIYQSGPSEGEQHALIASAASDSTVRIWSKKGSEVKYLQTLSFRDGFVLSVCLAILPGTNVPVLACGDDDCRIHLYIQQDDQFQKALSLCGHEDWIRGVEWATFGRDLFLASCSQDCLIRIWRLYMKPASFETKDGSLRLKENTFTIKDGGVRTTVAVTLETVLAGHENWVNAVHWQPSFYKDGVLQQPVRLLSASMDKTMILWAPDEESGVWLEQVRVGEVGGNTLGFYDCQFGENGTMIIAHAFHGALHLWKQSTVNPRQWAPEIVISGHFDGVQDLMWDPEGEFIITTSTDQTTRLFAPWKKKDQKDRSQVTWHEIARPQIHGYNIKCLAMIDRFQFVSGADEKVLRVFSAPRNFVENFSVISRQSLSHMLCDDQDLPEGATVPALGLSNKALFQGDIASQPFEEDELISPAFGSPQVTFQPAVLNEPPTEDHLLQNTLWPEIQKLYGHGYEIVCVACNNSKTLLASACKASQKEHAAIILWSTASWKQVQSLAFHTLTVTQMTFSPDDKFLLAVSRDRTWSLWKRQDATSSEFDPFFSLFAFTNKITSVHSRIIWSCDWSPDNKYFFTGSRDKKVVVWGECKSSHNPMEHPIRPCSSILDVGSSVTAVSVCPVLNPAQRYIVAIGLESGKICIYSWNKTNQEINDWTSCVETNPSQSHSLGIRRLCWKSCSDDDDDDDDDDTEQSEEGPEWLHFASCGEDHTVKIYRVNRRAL

MC3T3-E1 cells [1] = assay: ALP staining and activity, self-differentiation; type: cell-based; conditions: Mus musculus, MC3T3-E1, read-out: EC50 based on ALP activity
How it was run: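 MC3T3-E1 cells in DMEM with 10% FBS and 1% penicillin/streptomycin at 37 °C, 5% CO2; plated at 50% confluence, 24 h. No inducer. On day 0, given ddH2O solvent or 5 ng mL−1 TNF-α ± test compound at eleven levels (10 nM–800 μM). On day 7: kit ALP stain; ALP activity by OD 405 nm, per μg BCA total protein; EC50 from ALP activity. Mean ± SEM, triplicate.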

MC3T3-E1 cells [2] = assay: Q-PCR of osteogenic differentiation marker genes, SD model; type: cell-based, mouse; conditions: MC3T3-E1, day 7, with TNF-α
How it was run: (§1)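 On day 7 after day-0 treatment (5 ng mL−1 TNF-α ± test compound; C2C12 also with 100 ng mL−1 BMP-2), 2 × 10^5 cells harvested. Total RNA by TRIzol, column-purified and DNase-treated; 0.25 μg reverse transcribed. COL-I, ALP, OCN, BMP-2, RUNX-2 and OSX measured by real-time Q-PCR with gene-specific primers. Normalised to β-actin by ΔΔCt. Triplicate.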

C2C12 cells [3] = assay: Mineralization assessment by Alizarin Red S staining, ID model; type: cell-based, mouse; conditions: C2C12, day 35, with TNF-α, vs negative control (p < 0.05)
[4] = tested on: melanoma cells bearing B-Raf^V600E; conditions: cited from earlier work
MC3T3-E1 cells [5] = assay: Mineralization assessment by Alizarin Red S staining, SD model; type: cell-based, mouse; conditions: MC3T3-E1, day 35, with TNF-α, vs negative control (p < 0.05)
[6] = tested on: B-Raf^V600E dependented tumor xenograft models; conditions: orally dosed, without evidence of cytotoxicity; cited from earlier work
C2C12 cells [7] = assay: Q-PCR of osteogenic differentiation marker genes, ID model; type: cell-based, mouse; conditions: C2C12, day 7, with TNF-α
How it was run: as §1

C2C12 cells [8] = assay: ALP staining and activity, inflammatory differentiation; type: cell-based; conditions: Mus musculus, C2C12, read-out: EC50 based on ALP activity
[9] = SPRi, Elp2 200-3200 nM, 1:1 Langmuir binding

Q: What does the source list for `CC(C)N(CCC(c1ccccc1)c1cc(CO)ccc1O)C(C)C` (centres unmarked) [5-Hydroxymethyl tolterodine]?
A: Kd (mouse Elp2 protein; [9]): 1.47 µM; koff (mouse Elp2 protein; [9]): 0.0166 s⁻¹; kon (mouse Elp2 protein; [9]): 11300 M⁻¹ s⁻¹

Q: Which results are given for `CCCS(=O)(=O)Nc1ccc(F)c(C(=O)c2c[nH]c3ncc(Cl)cc23)c1F` [PLX-4720]?
A: EC50 (MC3T3-E1 cells [1]): 16.7 µM; mRNA expression levels of COL-I, ALP, OCN, BMP-2, RUNX-2 and OSX (MC3T3-E1 cells [2]): elevated; Mineralization, Alizarin Red S stained spots (C2C12 cells [3]): more stained spots compared with the negative control; ERK phosphorylation [4]: significantly inhibits; Mineralization, Alizarin Red S stained spots (MC3T3-E1 cells [5]): more stained spots compared with the negative control; tumor growth [6]: tumor growth delays; mRNA expression levels of COL-I, ALP, OCN, BMP-2, RUNX-2 and OSX (C2C12 cells [7]): elevated; EC50 (C2C12 cells [8]): 10.3 µM

Q: What does the source list for `O=C1O[C@H](CO)[C@@H](O)[C@H](O)[C@H]1O` [Gluconolactone]?
A: Kd (mouse Elp2 protein): 31 µM; koff (mouse Elp2 protein): 0.0819 s⁻¹; kon (mouse Elp2 protein): 2640 M⁻¹ s⁻¹

Q: What does the source list for `CC(C)NCC(O)c1ccc(O)c(O)c1` (centres unmarked) [Isoprenaline hydrochloride]?
A: Kd (mouse Elp2 protein): 4.6 µM; koff (mouse Elp2 protein): 0.00454 s⁻¹; kon (mouse Elp2 protein): 987 M⁻¹ s⁻¹

Q: For RK-33, which Kd (mouse Elp2 protein; [9]) is on record?
A: 0.481 µM

Q: And the koff (mouse Elp2 protein; [9])?
A: 2.59e-05 s⁻¹

Q: And the kon (mouse Elp2 protein; [9])?
A: 53.8 M⁻¹ s⁻¹

Q: With `CNC[C@H](O)c1ccc(O)c(O)c1` [Epinephrine bitartrate] as the compound, how does the Kd (mouse Elp2 protein) read?
A: 0.676 µM

Q: And the koff (mouse Elp2 protein)?
A: 0.000529 s⁻¹

Q: And the kon (mouse Elp2 protein)?
A: 783 M⁻¹ s⁻¹

Q: For `Cn1nnc2c(C(N)=O)ncn2c1=O` [Temozolomide], which Kd (mouse Elp2 protein) is on record?
A: 2.53 µM

Q: What about the koff (mouse Elp2 protein) of the same compound?
A: 0.000462 s⁻¹

Q: And the kon (mouse Elp2 protein)?
A: 182 M⁻¹ s⁻¹

Source: publication PMC9059734 (RSC Advances, 2019)
